# Source: PubChem BioAssay (The Scripps Research Institute Molecular Screening Center)
# A selection: hits, their analogues and other compounds. The true share with any hit is near 2.9%.
# OX1R antag-1 – antagonists of human orexin 1 receptor (OX1R) | Orexin/Hypocretin receptor type 1 (Homo sapiens), O43613 | OX1R-expressing cells, FRET antagonist read-out | inhibition, % at 6.6 µM | 1.8% of 330,000 active; in the data active means inhibition mostly above about 38%, no sharp cut-off; inactive means mostly below about 40%
# Target sequence (O43613 whole entry, looked up): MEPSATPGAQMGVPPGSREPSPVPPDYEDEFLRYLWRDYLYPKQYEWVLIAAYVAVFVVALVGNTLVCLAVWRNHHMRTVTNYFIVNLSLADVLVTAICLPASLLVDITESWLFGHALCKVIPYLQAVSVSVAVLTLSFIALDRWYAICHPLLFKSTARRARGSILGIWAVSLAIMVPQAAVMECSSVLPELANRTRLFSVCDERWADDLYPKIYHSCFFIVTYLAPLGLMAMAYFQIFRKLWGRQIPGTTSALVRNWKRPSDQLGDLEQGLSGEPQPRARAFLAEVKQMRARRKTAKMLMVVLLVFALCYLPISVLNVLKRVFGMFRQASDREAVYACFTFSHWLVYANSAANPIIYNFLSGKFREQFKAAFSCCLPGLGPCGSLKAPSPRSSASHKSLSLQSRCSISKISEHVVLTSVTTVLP
# CHO-K1 Ca antag – M1 antagonist counterscreen hit in parental CHO-K1 cells. 0.6% of 360,000 active. AID 602250. inhibition, % at 3 µM. ATP-induced calcium, Fluo-8 fluorescence;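 active means inhibition above a per-plate cutoff, the plate's mean sample inhibition plus 3 SD, cut at about 24% in these data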
# M1 ag parental – counter-screen for M1 agonists: effect in parental CHO-K1 cells | Fluo-8 calcium fluorescence; scaled to maximal ATP response, vehicle zero | activation, % at 3 µM | 0.48% of 360,000 active; in the data active means activation above about 15%;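 further: untransfected CHO-K1 host cells lacking M1 receptor as counterscreen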
# CHO parental Ca – ATP-evoked calcium signal inhibitors, parental CHO, primary screen, counter-screen for OX1R antagonist project, cell-based, fluorescence, Fluo-8 calcium dye; parental CHO-K1, ATP-induced calcium, Fluo-8 fluorescence; inhibition, % at 5.6 µM; 0.63% of 330,000 active;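 active means inhibition above that plate's mean sample inhibition plus 3 SD, cut at about 26% in these data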
#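 Material: parental CHO cells / Compound: single nominal dose of 5.6 µM per compound / Signal: Fluo-8 fluorescence / Replicates: singlicate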
# CHO-K1 Ca PAM – nonselective calcium activators in parental CHO-K1 cells, primary screen, counter-screen for M1 PAM project, cell-based, Fluo-8 calcium fluorescence, full deck, 1536-well; ATP EC20; 0% at ATP EC20, 100% at ATP max; activation, % at 3 µM; 0.02% of 360,000 active;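 active means activation above the run cutoff, the mean activation of all test compounds plus 3 SD, cut at about 40% in these data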;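 further: peak over basal fluorescence ratio in a 140 s read after ATP addition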
# OX1R antag-2 – OX1R (HCRTR1) antagonists, primary screen, fluorescence, CHO/OX1R cells, Fluo-8 calcium, orexin A; inhibition, % at 5 µM; 0.43% of 330,000 active; Fluo-8 calcium fluorescence; Orexin/Hypocretin receptor type 1 (Homo sapiens), O43613;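 active means inhibition above its plate's threshold, mean inhibition of all tested compounds on the plate plus 3 SD, cut at about 37% in these data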
# A number is an active result; – = inactive; · = no result shown.
SMILES,OX1R antag-1,CHO-K1 Ca antag,M1 ag parental,CHO parental Ca,CHO-K1 Ca PAM,OX1R antag-2
CCOC(=O)C1=C(C)N2C(=C(C#N)[C@@H]1c1ccc(C(=O)OC)cc1)SC[C@@]2(O)C(C)(C)C,52.6,–,–,–,–,–
C=CCn1c(COc2cccc(C)c2)nnc1SCn1nnc2ccccc2c1=O,–,–,–,–,–,–
N#C/C(=N\Nc1cccc(Cl)c1)C(=O)c1ccccc1,–,28.9,–,–,–,–
Nc1ccccc1-c1nc2ccccc2[nH]c1=O,·,–,–,·,–,·
COC(=O)C1=C(C)N(Cc2ccccc2)C(=NCCc2c[nH]c3ccccc23)N[C@H]1c1cccc(C(F)(F)F)c1,–,–,–,–,–,67
c1ccc(-c2nc(NCc3cccnc3)c3ccccc3n2)cc1,48.5,–,–,–,–,–
c1ccc(-n2nnnc2-c2cnc(-c3ccncc3)nc2-c2cccs2)cc1,46,–,–,–,–,–
CC1CC(=O)Nc2ccccc2N1C(=O)CN1CCN(C=O)CC1 (stereo not drawn),–,–,15,–,–,–
CCCN(CCC)CCNC(=O)C1CCN(S(=O)(=O)c2cccc3nsnc23)CC1,43,–,–,–,–,–
Cn1c(Oc2ccc(Cl)cc2)c(C=O)c2ccccc21,–,27,–,–,–,–
Cc1ccc(CN2C(=O)C(C)Nc3ncnc(N4CCOCC4)c32)cc1 (stereo not drawn),–,–,–,–,–,–
CCSc1nnc(-c2ccccc2N=Cc2c(C)[nH]n(-c3ccccc3)c2=O)c(=O)[nH]1,–,–,–,–,–,–
COc1ccc2[nH]c(=O)c(CN(CCO)S(=O)(=O)c3c(C)ccc4nsnc34)cc2c1,–,29,–,–,–,–
Cc1cc2cc(C(c3nnnn3Cc3ccccc3)N3CCc4ccccc43)c(=O)[nH]c2cc1C (stereo not drawn),46,–,–,–,–,–
F[B-](F)(F)c1cc2ccccc2s1,·,–,–,·,–,·
Cc1ccc(N(CC(=O)N2CCCCCC2)S(=O)(=O)c2ccccc2)cc1,–,–,–,–,–,–
CN(C)Cc1c(C(C)(C)O)[nH]c2ccc(C(F)(F)F)cc12,–,–,–,–,–,–
Nc1ccc2oc(-c3cc(Br)ccc3Cl)nc2c1,47.3,–,–,–,–,–
COc1ccc(NC(=O)c2cc(C3CCCCN3S(C)(=O)=O)on2)c(C)c1 (stereo not drawn),·,28,–,·,–,·
O=C(O)c1cccc(NC(=S)N/N=C/c2ccccc2OCc2ccc(Br)cc2)c1,–,27,–,42,–,–
C/C(=N\N=c1/sc2ccccc2n1C)c1ccccn1,62,–,–,–,–,–
O=C(Cn1cnc2cc([N+](=O)[O-])ccc2c1=O)NCCc1ccc(F)cc1,–,–,–,–,–,–
Cn1cc([N+](=O)[O-])c(C(=O)Nc2nc(-c3ccc(Cl)cc3)cs2)n1,–,–,–,56,–,40
O=C(O)c1ccc(S(=O)(=O)/N=C2\C=C(Nc3ccccc3F)C(=O)c3ccccc32)cc1,63,–,–,–,–,–
CCC(C)c1ccc(NC(=O)c2c([N+](=O)[O-])cnn2CC)cc1 (stereo not drawn),·,–,–,·,–,·
SMILES,OX1R antag-1,CHO-K1 Ca antag,M1 ag parental,CHO parental Ca,CHO-K1 Ca PAM,OX1R antag-2
Cc1cccc(C)c1OCc1cc(C(=O)NCC2CC2)no1,–,–,–,–,–,–
Cc1cccc(NC(=O)CSc2nncn2N)c1C,·,–,–,·,–,·
CCCCN(CC)CCNC(=O)C1CCCN(S(=O)(=O)c2cccc3nsnc23)C1 (stereo not drawn),–,–,–,–,–,–
CC(NCC1(N2CCOCC2)CCCCC1)C(=O)Nc1ccc(Cl)cc1Cl (stereo not drawn),–,–,–,–,–,–
O=C(Nc1ccccc1C(=O)O)/C(=C/c1ccc(Cl)cc1Cl)NC(=O)c1ccco1,–,–,–,–,–,–
Cn1c(N)c(-c2ccccc2)c2ccc([N+](=O)[O-])cc2c1=O,–,–,15.5,42.6,–,53.1
CC1CN(C(=O)COC(=O)c2cc([N+](=O)[O-])ccc2Cl)CC(C)O1 (stereo not drawn),41,–,–,–,–,–
